Test results reported in ChEMBL document CHEMBL1147355, “Tricolorin A, major phytogrowth inhibitor from Ipomoea tricolor” (J Nat Prod, 1993).
Values after ≈ are worked out from the molar mass of the structure shown.

What was measured:
KB = assay: Cytotoxicity against human KB cells; type: functional; conditions: read-out: ED50 (the source's name)
Summary of the method: (§1)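 Cell lines obtained from ATCC and tested in vitro following an earlier cytotoxicity protocol. The value is reported as ED50.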

SK-MEL-2 = assay: Cytotoxicity against human SK-MEL-2 cells; type: functional; conditions: read-out: ED50 (the source's name)
Summary of the method: (§2)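 Cell lines established from primary human tumors at a university surgical oncology division and tested in vitro following an earlier cytotoxicity protocol. The value is reported as ED50.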

P388 = assay: Cytotoxicity against mouse P388 cells; type: functional; conditions: read-out: ED50 (the source's name); summary of the method: as §1
[1] = system: Amaranthus hypochondriacus; assay: Phytogrowth-inhibitory activity against Amaranthus hypochondriacus assessed as inhibition of radicle growth at 100 ug/ml incubated in dark at 27 degC measured after 24 hrs; type: functional; conditions: read-out: GI
Summary of the method: (§3)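 Samples in MeOH-H2O (1:1) were added to Petri dishes and air-dried, giving a final 100 µg/ml. Solvent-only dishes served as negative controls and 2,4-D as positive control. Dishes were kept dark at 27°. Radicle length was read at 24 h for A. leucocarpus and 48 h for E. crus-galli. Results are % of untreated control, 4 replicates × 20 seedlings, with ANOVA/Duncan.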

HT-1080 = assay: Cytotoxicity against human HT1080 cells; type: functional; conditions: read-out: ED50 (the source's name); summary of the method: as §1
Col2 = assay: Cytotoxicity against human Col2 cells; type: functional; conditions: read-out: ED50 (the source's name); summary of the method: as §2
[2] = (§4) Displacement of [3H]PDBu from protein kinase C in calf brain homogenate by scintillation counting; type: tissue-based, Bos taurus
Summary of the method: (§5)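 Incubation mix contained 50 mM Tris/HCl (pH 7.4), 1 mM CaCl2, 39.2 nM [3H]PDBu, 50 µg/ml calf brain homogenate as the protein kinase C source, and compound in DMSO. Tubes ran 1 h at ambient temperature, then were filtered onto glass fiber and counted. Nonspecific binding was taken as the part not displaced by 100-fold excess unlabelled PDBu. Curve used five-fold dilutions from 200 to 0.32 µg/ml, 4 replicates.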

Bos taurus = species on record: Bos taurus; assay: as §4; type: tissue-based; summary of the method: as §5
LNCaP = assay: Cytotoxicity against human LNCAP cells; type: functional; conditions: read-out: ED50 (the source's name); summary of the method: as §1
[3] = system: Amaranthus hypochondriacus; assay: Phytogrowth-inhibitory activity against Amaranthus hypochondriacus assessed as inhibition of radicle growth incubated in dark at 27 degC measured after 24 hrs; type: functional, organism-based
Summary of the method: (§6)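 Seeds in Petri dishes with test sample applied in MeOH-H2O (1:1), solvent air-dried before use. Kept in the dark at 27°: 24 h for Amaranthus, 48 h for E. crus-galli. Germination percentage and radicle length scored. Controls: 2,4-D positive, solvent-only negative. Germination IC50 from linear regression; radicle-growth IC50 from probit analysis.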

[4] = Cytotoxicity against drug-resistant human KBV1 cells; type: functional; conditions: KB-V1, read-out: ED50 (the source's name)
[5] = system: Amaranthus hypochondriacus; assay: Stimulation of Amaranthus hypochondriacus radicle growth at 1 ug/ml incubated in dark at 27 degC measured after 24 hrs relative to control; type: functional
Summary of the method: (§7)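 Petri-dish seed assay at 1 µg/ml, with sample in MeOH-H2O (1:1) air-dried before seeding. Held in the dark at 27° and scored at 24 h (Amaranthus) or 48 h (E. crus-galli). Radicle growth expressed relative to untreated controls.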

Echinochloa crus-galli [6] = assay: Phytogrowth-inhibitory activity against Echinochloa crus-galli assessed as inhibition of seed germination incubated in dark at 27 degC measured after 48 hrs; type: functional, organism-based; summary of the method: as §6
[7] = Cytotoxicity against human BC1 cells; type: functional; conditions: read-out: ED50 (the source's name); summary of the method: as §2
Echinochloa crus-galli [8] = assay: Stimulation of Echinochloa crus-galli radicle growth at 1 ug/ml incubated in dark at 27 degC measured after 48 hrs relative to control; type: functional; summary of the method: as §7
Staphylococcus aureus = assay: Antibacterial activity against Staphylococcus aureus ATCC 25923 by agar diffusion technique; type: functional
[9] = Toxicity in brine shrimp assessed as lethality; type: organism-based; conditions: artemia, in vivo
Echinochloa crus-galli [10] = assay: Phytogrowth-inhibitory activity against Echinochloa crus-galli assessed as inhibition of radicle growth incubated in dark at 27 degC measured after 48 hrs; type: functional, organism-based; summary of the method: as §6
ZR-75-1 = assay: Cytotoxicity against human ZR-75-1 cells; type: functional; conditions: read-out: ED50 (the source's name); summary of the method: as §1
Echinochloa crus-galli [11] = assay: Phytogrowth-inhibitory activity against Echinochloa crus-galli assessed as inhibition of radicle growth at 100 ug/ml incubated in dark at 27 degC measured after 48 hrs; type: functional; conditions: read-out: GI; summary of the method: as §3
[12] = system: Amaranthus hypochondriacus; assay: Phytogrowth-inhibitory activity against Amaranthus hypochondriacus assessed as inhibition of seed germination incubated in dark at 27 degC measured after 24 hrs; type: functional, organism-based; summary of the method: as §6
A-431 = assay: Cytotoxicity against human A431 cells; type: functional; conditions: read-out: ED50 (the source's name); summary of the method: as §1
Lu1 = assay: Cytotoxicity against human Lu1 cells; type: functional; conditions: read-out: ED50 (the source's name); summary of the method: as §2

Which EC50 (KB) does the source give for CCCCC[C@H]1CCCCCCCCCC(=O)O[C@H]2[C@H](O)[C@@H](CO)O[C@@H](O[C@H]3[C@H](O1)O[C@H](C)[C@H](O)[C@@H]3O)[C@@H]2O[C@@H]1O[C@@H](C)[C@H](OC(=O)[C@@H](C)CC)[C@@H](O[C@@H]2O[C@@H](C)[C@H](O)[C@@H](O)[C@H]2O)[C@H]1OC(=O)[C@@H](C)CC [TRICOLORIN A] here?
Its EC50 is > 20 µg/mL.

What about the EC50 (SK-MEL-2) of the same molecule?
Its EC50 is 7.6 µg/mL (≈ 7.43 µM).

And the EC50 (P388)?
The EC50 was 2.2 µg/mL (≈ 2.15 µM).

And the inhibition of growth at 100 µg/mL [1]?
Its inhibition of growth at 100 µg/mL is 68.3%.

And the EC50 (HT-1080)?
The EC50 was 6.3 µg/mL (≈ 6.16 µM).

And the EC50 (Col2)?
The EC50 was 8.9 µg/mL (≈ 8.7 µM).

And the IC50 [2]?
The IC50 was 44.1 µg/mL (≈ 43.1 µM).

And the Activity (Bos taurus)?
The Activity was “Dose-dependent effect”.

And the EC50 (LNCaP)?
The EC50 was 5.8 µg/mL (≈ 5.67 µM).

What about the Activity [3] of the same molecule?
Its Activity is “Dose-dependent effect”.

What about the IC50 [3] of the same molecule?
The IC50 was 37 µg/mL (≈ 36.2 µM).

What about the EC50 [4] of the same molecule?
The EC50 was > 20 µg/mL.

What about the Activity [5] of the same molecule?
Its Activity is 4%.

And the IC50 (Echinochloa crus-galli [6])?
Its IC50 is 36.9 µg/mL (≈ 36.1 µM).

What about the EC50 [7] of the same molecule?
Its EC50 is 2.2 µg/mL (≈ 2.15 µM).

What about the Activity (Echinochloa crus-galli [8]) of the same molecule?
The Activity was 4%.

And the MIC (Staphylococcus aureus)?
Its MIC is 1.8 µg/mL (≈ 1.76 µM).

What about the LC50 [9] of the same molecule?
The LC50 was 18.2 µg/mL (≈ 17.8 µM).

And the Activity (Echinochloa crus-galli [10])?
Its Activity is “Dose-dependent effect”.

And the IC50 (Echinochloa crus-galli [10])?
Its IC50 is 12.6 µg/mL (≈ 12.3 µM).

And the EC50 (ZR-75-1)?
Its EC50 is 8.1 µg/mL (≈ 7.92 µM).

What about the inhibition of growth at 100 µg/mL (Echinochloa crus-galli [11]) of the same molecule?
Its inhibition of growth at 100 µg/mL is 78.8%.

And the IC50 [12]?
Its IC50 is 152 µg/mL (≈ 149 µM).

What about the EC50 (A-431) of the same molecule?
Its EC50 is 10.3 µg/mL (≈ 10.1 µM).

And the EC50 (Lu1)?
Its EC50 is 5.5 µg/mL (≈ 5.38 µM).

Which Activity [5] does the source give for O=C(O)COc1ccc(Cl)cc1Cl [2,4-DICHLOROPHENOXYACETIC ACID] here?
The Activity was 4%.

What about the Activity (Echinochloa crus-galli [8]) of the same molecule?
Its Activity is 4%.
